Experimental data reported in publication PMC5014453 (Molecular Therapy. Nucleic Acids, 2016).

How the values were obtained:
[1] = tested on: HBV (pUC18-HBV1.3 hydrodynamic injection); assay: Anti-HBV assay in an acute hepatitis B mouse model; type: in vivo, BALB/c mice; settings: acute hepatitis B mice, real-time PCR, n = 5; Tat-PNA-DR 5.05 mg/kg, 3TC 0.5 mg/kg
[2] = tested on: HBV proteins in HepG2.2.15 cells; assay: Western blot of intracellular HBV proteins in HepG2.2.15 cells; type: cell-based, Hepatitis B virus; settings: HepG2.2.15 cell lysates, 3TC 20 μmol/l
[3] = tested on: HBV DNA and RNA in HepG2.2.15 cells; assay: Southern and northern blot of intracellular HBV DNA and RNA in HepG2.2.15 cells; type: cell-based, Hepatitis B virus; settings: southern blot, 48 hours, 3TC 20 μmol/l
Method in brief: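 HepG2.2.15 cells grown in DMEM with 10% FBS, penicillin and streptomycin at 37 °C, 5% CO2, then exposed to test compound; 3TC control at 20 μmol/l. Total RNA TRIzol-extracted, run on 1.5% formaldehyde agarose gel, HBV RNAs probed with the DIG probe also used for Southern blot; GAPDH DIG probe as internal control.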

Structure (SMILES): Nc1ccn([C@@H]2CS[C@H](CO)O2)c(=O)n1 [3TC, lamivudine]
- average HBV DNA concentration in serum [1]: 1.2 × 10^4 copies/ml
- intracellular HBV protein levels (HBsAg, HBV core protein, x protein, RT) [2]: did not affect the expression of any HBV viral proteins
- intracellular HBV DNA [3]: clearly inhibited the synthesis of HBV DNA
